Laboratory results published in publication PMC5708124 (Nature microbiology, 2017).

Experiments:
[1] = test system: HEK293 human embryonic kidney cell line; test: HEK293 cytotoxicity; format: cell-based; settings: at 40 μM, 72 h
Outline: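 Cells were grown in DMEM with 10% fetal calf serum and seeded at 2,000 cells/well, then left overnight at 37°C in 5% CO₂ to adhere. Test compound was added as a serial dilution with a maximum of 40 μM, at 0.4% DMSO final, for 72 h. Medium was then replaced with serum-free DMEM containing 44 μM resazurin for 4–6 h. Fluorescence was read at 530/595 nm. Two biological replicates.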

[2] = test system: 3D7 (drug-sensitive) ABS parasites; test: Imaging-based asexual blood stage high-throughput assay; format: cell-based, Plasmodium falciparum; settings: read-out: ABS IC50; drug-sensitive 3D7, 72 h
Outline: (§1)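 Sorbitol-synchronized parasites were seeded at 2% parasitemia and 0.3% Hct and exposed to test compound for 72 h at 37°C in 5% O₂/5% CO₂/90% N₂. Cells were then permeabilized with 0.01% Triton X-100, 0.001% saponin and 5 mM EDTA, and stained with 0.5 μg/mL DAPI for at least 6 h at room temperature in the dark. Confocal imaging used 405 nm excitation. Parasites were counted from spot size and intensity. Two independent cultures.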

Dd2-B2 parasites = test: Heme fractionation assay; format: cell-based, Plasmodium falciparum
[3] = test system: P. berghei ANKA MRA868 ABS parasites; test: 4-day Peters test; format: in vivo, P. berghei in CD-1 mice; settings: 4 doses, 96 h post infection
Outline: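 Female CD-1 mice (5 weeks old, 22–25 g; four per group) were infected intraperitoneally with 1x10⁶ parasites. The test compound was given intraperitoneally at 2, 24, 48 and 72 h after infection, in 20% DMSO in water. Controls were solvent only and DHA at 30 mg/kg. Parasitemia was read by microscopy at 96 h. Groups were randomized and blinded. The 100 mg/kg groups were tested once.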

male GAM exflagellation = test: Male GAM exflagellation of GAM cultures used for membrane feeding; format: cell-based, Plasmodium falciparum; settings: GAM cultures exposed at 3x late-stage IC50
[4] = test system: PfMDR1^selY290F parasites; test: Heme fractionation assay; format: cell-based, Plasmodium falciparum; settings: PfMDR1^selY290F
Outline: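 Early ring-stage, sorbitol-synchronized parasites were exposed to test compound at 0.1, 0.25, 0.5, 1 and 2x the ABS IC50. Heme species were fractionated and normalized to the number of cells analyzed, counted by flow cytometry of an aliquot. Significance was tested by two-tailed t-tests.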

[5] = test system: NF54^Pfs16 late-stage GAMs; test: Image-based late-stage gametocyte inhibition assay; format: cell-based, Plasmodium falciparum; settings: in words
Outline: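 Day-8 stage IV gametocytes were MACS-purified and set at 10% parasitemia and 0.1% Hct, with 0.4% DMSO final. They were incubated 72 h at 37°C in 5% O₂/5% CO₂/90% N₂, then stained overnight with MitoTracker Red CM-H₂XRos. Confocal imaging counted viable mature gametocytes per imaged area; 5 μM puromycin was the control. Screening used 2 μM in triplicate. Potency used serial dilutions up to 40 μM, three per log, on two independent occasions.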

[6] = test system: PfMDR1 mutant lines versus parental ABS parasites (Dd2-B2, FCB); test: Drug susceptibility profiling of HHQ-resistant lines in ABS parasites; format: cell-based, Plasmodium falciparum
[7] = test system: compound-exposed Pf GAMs in Anopheles stephensi mosquitoes; test: Membrane-feeding assay with A. stephensi mosquitoes; format: in vivo, Plasmodium falciparum
Outline: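 Day-12 gametocytes were treated 3 days at 1x or 3x their late-stage IC50, with compound refreshed daily, then held 4 days without compound. Controls were 0.25% DMSO and methylene blue at 3x. Stage V cultures (50% Hct, 0.01–0.16% parasitemia) were membrane-fed for 30 min to A. stephensi, kept at 26°C and 78% RH. Midguts were dissected on day 7–8, stained with mercurochrome and oocysts counted blind. Prevalence is the percentage of mosquitoes with at least one oocyst.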

Dd2-B2 late rings = test: Hb endocytosis by Western blot; format: cell-based, Plasmodium falciparum; settings: 5′ the IC50 for 5 h, normalized to DMSO control
Outline: (§2)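 Sorbitol-synchronized parasites were exposed to test compound at 5x IC50 for 5 h, starting at the late ring stage. Lysates were blotted to nitrocellulose and probed overnight at 4°C with rabbit anti-human Hb (1:5,000) and anti-β-actin (1:2,000). Detection was by ECL. Hb band intensities were normalized to β-actin and compared with untreated controls. Repeated on 3–4 independent occasions.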

[8] = test system: Dd2 (multidrug-resistant) ABS parasites; test: Imaging-based asexual blood stage high-throughput assay; format: cell-based, Plasmodium falciparum; settings: read-out: ABS IC50; multidrug-resistant Dd2, 72 h
[9] = test system: cultured P. berghei liver-stage parasites; settings: cited from earlier work
[10] = test system: P. berghei ANKA MRA868 GAMs, Anopheles stephensi mosquitoes; test: In vivo transmission-blocking effect; set-up: species or system P. berghei in CD-1 mice; settings: mice given two doses 12 h apart: 100 mg/kg GNF compounds, 30 mg/kg DHA
[11] = test system: NITD609-R^Dd2 clone #2 (PfATP4 mutant line); test: Imaging-based asexual blood stage high-throughput assay; format: cell-based, Plasmodium falciparum; settings: read-out: ABS IC50, 72 h
Outline: as §1

[12] = test system: NF54^Pfs16 early-stage GAMs; test: Luciferase-based early-stage gametocyte inhibition assay; format: cell-based, Plasmodium falciparum; settings: in words
Outline: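 Gametocytes on day 1 of gametocytogenesis were set at 10% parasitemia and 0.5% Hct. They were kept in medium with 50 mM N-acetyl-D-glucosamine, refreshed daily. Compound was added at 0.4% DMSO final. Controls were DMSO (0% inhibition) and 5 μM puromycin (100% inhibition). After 72 h at 37°C in 5% O₂/5% CO₂/90% N₂, Steadylite was added, followed by 60 min lysis at room temperature and a luminescence read. Potency used serial dilutions up to 40 μM, three per log, on two independent occasions.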

[13] = test system: PfMDR1^selY290F late rings; test: Hb endocytosis by Western blot; format: cell-based, Plasmodium falciparum; settings: 5′ the IC50 for 5 h
Outline: as §2

[14] = test system: Pf ABS parasites and GAMs; settings: cited from earlier work
[15] = all exposure levels up to 2′ IC50, 32 h

## CCOC(=O)C1=C(C)NC2=C(C(=O)CC(c3ccc(OC)c(OC)c3)C2)C1c1ccccc1Cl (centres unmarked) [GNF-Pf-5660]
[1]
  inhibition of HEK293 cells: no inhibition
[2]
  IC50: < 0.025 µM
Dd2-B2 parasites; 0.1′ the IC50 value
  fold decrease in Hz levels compared with untreated controls: 1.5 fold
Dd2-B2 parasites; 0.25′ to 2′ IC50
  fold reduction in Hz levels: 2.3 fold
Dd2-B2 parasites; [15]
  Hb concentration per parasite: unchanged
  free heme concentration per parasite: unchanged
[3]; 70 mg/kg intraperitoneal
  reduction of parasitemia compared to vehicle-treated mice: 22%
[3]; 100 mg/kg intraperitoneal
  reduction of parasitemia compared to vehicle-treated mice: 65%
Male GAM exflagellation
  reduction in male GAM exflagellation rates: 98%
[4]
  fold higher exposure levels than in Dd2-B2 giving similar profile of reduced Hz and total heme iron: > 160 fold
[5]
  late-stage gametocytocidal activity: potent
[6]; GNF-Pf-5660-selected clone 2B6H1, PfMDR1 Y290F (AB 100%)
  fold increase in IC50 compared to parental Dd2-B2: 248 fold
[7]; GAMs pre-treated at 3x late-stage IC50
  reduction in oocyst density per infected mosquito midgut: 95–99%
[7]; GAMs pre-treated at 3x late-stage IC50, 3 days, then 4 days without compound
  reduction in infection prevalence (percentage of infected mosquitoes): 97%
Dd2-B2 late rings
  reduction of Hb levels within parasites: 32%
[8]
  IC50: < 0.025 µM
[9]
  activity against liver-stage parasites: inactive
[10]
  reduction in oocyst burden: 21%
  reduction in the number of infected mosquitoes: 25%
[11]
  IC50: < 0.025 µM
[12]
  early-stage gametocytocidal activity: potent
[13]
  Hb levels within parasites: unchanged

## CC(=O)N1CCN(c2ccc(CN(C(=O)/C=C/c3ccc(C(C)(C)C)cc3)[C@@H](Cc3ccccc3)C(=O)N3CCN(Cc4ccc(C#N)cc4)CC3)cc2)CC1 [ACT-451840]
[6]; PfMDR1^edF1072L
  fold decreased susceptibility versus Dd2-B2: 16 fold
[6]; PfMDR1^edS1075I
  fold decreased susceptibility versus Dd2-B2: 5.5 fold
[6]; PfMDR1^selY290F
  fold decreased susceptibility versus Dd2-B2: 45 fold
[14]
  activity against Pf ABS parasites and GAMs: low nanomolar
